The values below come from publication PMC9398498 (Gastric Cancer, 2022).

One data set deals with GIST-T1 cells. Put plainly: Cell cycle analysis, GIST-T1. The data set is classed as cell-based. The settings on record: P < 0.01.
Data set [1] concerns GIST-T1 and GIST-T1/IMR cells. Put plainly: Cell apoptosis analysis. Type of data set: cell-based.
Data set [2] concerns GIST-T1 and GIST-T1/IMR cells. Put plainly: Plate colony formation experiment. The data set is classed as cell-based. The settings on record: P < 0.01.
A short description of data set [3]: Therapeutic drug monitoring. Type of data set: in vivo, human. The settings on record: 400 mg/qd; for concentration at 22 h: both, human, plasma, oral, Plasma concentration. In short, it runs like this: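 Patients on oral drug 400 mg once daily for over 1 month (steady state) took the dose at about 12:00. Peripheral venous blood was drawn about 10:00 next morning into anticoagulant tubes and centrifuged at 5000 rpm for 5 min. Plasma was stored at −20 °C, protein-precipitated, centrifuged and injected directly for 2D-LC-UV quantitation.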

The conditions of data set [4]: cited from earlier work.
Data set [5] concerns GIST-T1 and GIST-T1/IMR cells. Put plainly: Longitudinal migration through uncoated Matrigel. Type of data set: cell-based. The settings on record: both cell lines. A digest of the protocol:
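Parental and resistant GIST-T1 cells were grown in RPMI 1640 with 15% FBS at 37 °C, 5% CO2. Vertical migration was scored as the number of cells passing through uncoated Matrigel.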

The test system of a further data set is GISTs. The settings on record: cited from earlier work.
For another data set, the system named is GIST-T1/IMR cells. Description: Cell cycle analysis, GIST-T1/IMR. Type of data set: cell-based. The settings on record: DMS with IM vs only IM, P < 0.01.
Data set [6] deals with GIST-T1 and GIST-T1/IMR cells. Put plainly: Transwell chamber invasion assay. Type of data set: cell-based. The settings on record: DMS pretreatment and then IM treatment, within 48 h. A digest of the protocol:
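Parental and resistant GIST-T1 cells in RPMI 1640 with 15% FBS (37 °C, 5% CO2) were tested in a transwell chamber. Invasion within 48 h was counted as transmembrane cells.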

Another data set concerns SPK1. The settings on record: SPK1 compared to SPK2; cited from earlier work.
Data set [7] relates to S1P, SPK1 and ABCC1 protein expression. Description: Western blot of SPK1/S1P proteins. The settings on record: after DMS blockage for 5 h. The data set is classed as cell-based. In short, it runs like this: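 Lysates of parental and resistant GIST-T1 cells were probed with rabbit polyclonal anti-S1P, anti-SPK1 and anti-β-actin antibodies, plus anti-ABCC1. Bands were visualised by enhanced chemiluminescence.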

The subject of data set [8] is GIST-T1 and GIST-T1/IMR cells. Description: Cell scratch assay. The data set is classed as cell-based. The settings on record: DMS (10 µM, 5 h) pretreatment then IM (20 µM) vs only IM treatment, P < 0.01.

Structures can show the parent of a compound that is named as a salt. Where two headings read alike, the source gives them in different places.

Consider `Cc1ccc(NC(=O)c2ccc(CN3CCN(C)CC3)cc2)cc1Nc1nccc(-c2cccnc2)n1` [IM, Imatinib mesylate], for which, in the data set with GIST-T1 cells (exposed to IM vs control), the “proportion of G0/G1 phase” value is “higher proportion”. The apoptosis rate entry in data set [1] (GIST-T1 cells treated with IM alone vs control, P < 0.01) is “higher than that of the control group”. Besides, the “number of colony formation” value in [2] (IM intervention vs control) is “significantly less than the control group”. Besides, in data set [3] (29 patients), the “difference between the highest and lowest IM concentration” value is reported as “more than 12 fold”. In addition, the concentration at 22 h came out at 1510 ± 842 ng/mL in [3] (OCT1 1022C > T (rs 2282143) CC, n=22); 1750 ± 1090 ng/mL in data set [3] (OCT1 1022C > T (rs 2282143) TC, n=7); 300 ng/mL in [3] (OCT1 1222 A > G (rs628031) AA, n=1); 1820 ± 1010 ng/mL in data set [3] (OCT1 1222 A > G (rs628031) AG, n=10); 1500 ± 798 ng/mL in [3] (OCT1 1222 A > G (rs628031) GG, n=18); 1580 ± 801 ng/mL in data set [3] (OCT1 1386C > A (rs 622342) AA, n=24). Further, the concentration at 22 h worked out at 1490 ± 1380 ng/mL in data set [3] (OCT1 1386C > A (rs 622342) AC, n=5); 961 ± 401 ng/mL in data set [3] (OCT1 1795G > A (rs6935207) AA, n=8); 1860 ± 978 ng/mL in data set [3] (OCT1 1795G > A (rs6935207) AG, n=13); 1700 ± 890 ng/mL in data set [3] (OCT1 1795G > A (rs6935207) GG, n=8). The “pH at which IM tablets dissolve rapidly” value in data set [4] is listed as ≤ 5.5. The longitudinal migration capacity entry in [5] (20 μM of IM for 48 h, P < 0.01) is reported as “decreased significantly”. Further, the “GISTs patients developing secondary drug resistance” value in the data set with GISTs (after 1–3 years of IM treatment) is ~85%.

On to `CCn1c(=O)c(-c2cc(NC(=O)Nc3ccccc3)c(F)cc2Br)cc2cnc(NC)cc21` [ripretinib], for which, in the data set on GISTs (phase III trial), the “median PFS” value is given as 6.3 months and the objective response rate is recorded as 9%.

On to `CCN(CC)CCNC(=O)c1c(C)[nH]c(/C=C2\C(=O)Nc3ccc(F)cc32)c1C` [sunitinib], for which, in the data set on GISTs (use after IM resistance), the “median PFS” value is 9.9 months and the objective response rate is recorded as 5.5%.

Regarding `CNC(=O)c1cc(Oc2ccc(NC(=O)Nc3ccc(Cl)c(C(F)(F)F)c3)c(F)c2)ccn1` [regorafenib], in the data set on GISTs (use after sunitinib resistance), the “median PFS” value is reported as 4.8 months and the objective response rate is 5.5%.

On to `CCCCCCCCCCCCC/C=C/[C@@H](O)[C@H](CO)N(C)C` [DMS, N,N-dimethylsphingosine], for which the “proportion of G0/G1 phase” value in the data set on GIST-T1 cells (GIST-T1, DMS with IM vs only IM) is “significantly lower”; in the data set with GIST-T1/IMR cells it was “significantly lower”. Moreover, the apoptosis rate entry in data set [1] (after DMS interference vs cells without DMS treatment) is reported as “significantly higher”. Besides, the Colony formation ability result in data set [2] (DMS pretreatment vs IM intervention's group) is given as “further reduced”. For the same molecule, the “ability of longitudinal migration” value in data set [5] (DMS pretreatment with IM) is on record as “further block”. Moreover, the “number of transmembrane cells” value in data set [6] is listed as “further reduced dramatically”. Further, in the data set with SPK1, the “inhibitory activity on sphingosine kinases” value was “high inhibitory activity on SPK1 compared to SPK2”. Moreover, in data set [7], the “protein levels of S1P, ABCC1 and SPK1” value is recorded as “decreased”. Also, the scratch healing rate result in data set [8] is reported as “significantly decreased”.
